Results: publication PMC4629852 (Nature chemical biology, 2015)

How the values were obtained:
ERRα [1] = biological target: T1, ERRα (Homo sapiens, UniProt P11474); assay: ERRα degradation in MCF-7 cells by immunoblotting; type: cell-based
T1 sequence (P11474 1-423): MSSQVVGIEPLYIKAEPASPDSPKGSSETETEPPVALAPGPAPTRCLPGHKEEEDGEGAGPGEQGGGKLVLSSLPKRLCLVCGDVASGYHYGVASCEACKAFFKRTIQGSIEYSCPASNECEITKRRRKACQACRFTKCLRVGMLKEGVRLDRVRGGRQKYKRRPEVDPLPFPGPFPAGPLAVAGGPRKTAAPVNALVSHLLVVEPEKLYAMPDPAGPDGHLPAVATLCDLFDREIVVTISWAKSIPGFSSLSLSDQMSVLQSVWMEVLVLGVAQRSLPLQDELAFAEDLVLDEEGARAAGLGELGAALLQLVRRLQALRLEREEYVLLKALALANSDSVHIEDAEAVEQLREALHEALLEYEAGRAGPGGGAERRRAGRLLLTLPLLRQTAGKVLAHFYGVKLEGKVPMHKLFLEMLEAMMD
Outline: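 MCF7 cells were grown in DMEM/F12 + 10% FBS at 37 °C, 5% CO₂. They were seeded at 70% confluency, attached overnight, then treated with test compound for 8 h. An optional 1 h pretreatment with 1 μM epoxomicin preceded compound. Lysates were BCA-normalised, run on 4–12% gels, transferred to PVDF, milk-blocked and probed overnight with anti-ERRα.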

VHL complex = VHL complex (Homo sapiens, UniProt P40337); assay: Competitive binding fluorescence polarization vs HIF1α-derived peptide
RIPK2 [2] = biological target: RIPK2 (Homo sapiens, UniProt O43353+P40337); assay: In vitro ubiquitination in reconstituted E1-E2-VHL cascade; type: biochemical
Outline: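 Three-stage reaction at room temperature. First, RIPK2 (500 nM final) was autophosphorylated with [³²P]γ-ATP for 10 min in Tris/KCl/Mg/Mn/DTT buffer, pH 7.5. Ubiquitination buffer (2 mM ATP) was then added with VHL (250 nM final) and test compound at various concentrations. Separately, UbE1 (25 nM), Ubc4 (250 nM) and ubiquitin (116 μM) were precharged. The mixtures were combined and quenched over time. ³²P was converted to moles of RIPK2 (five phosphopeptides) and compared with moles of compound.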

RIPK2 [3] = biological target: T2, RIPK2 (Homo sapiens, UniProt O43353); assay: RIPK2 degradation in THP-1 monocytes by immunoblotting; type: cell-based
Outline: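 THP-1 cells were cultured in RPMI 1640 + 10% FBS at 37 °C, 5% CO₂. Cells (5 × 10⁶) were treated with a dose range for 16 h, or at 30 nM for a time course. Options were a 1 h pretreatment with 1 μM epoxomicin, or washout after 4 h with PBS washes and fresh medium. RIPK2 was detected by western blot.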

RIPK2 [4] = biological target: T2, RIPK2; assay: Expression proteomics in THP-1 cells; type: cell-based; conditions: THP-1, 30 nM, 6, 18 and 24 h
[5] = biological target: VHL-RIPK2 ternary complex (Homo sapiens, UniProt O43353+P40337); type: binding; conditions: THP-1 lysate
Outline: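 THP-1 lysate in Tris/glycerol/MgCl₂/NaCl/vanadate/0.008% NP40 buffer was adjusted to 5 mg ml⁻¹. Lysate (10 mg protein) was incubated with compound at 3, 30 or 300 nM, or DMSO, for 2 h at 4 °C. It was then captured for 2 h at 4 °C on anti-VHL or IgG1κ control agarose beads. Eluates were analysed by immunoblot and LC-MS, as log₂ fold changes over replicates (≥2 unique peptides).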

ERRα [6] = biological target: T1, ERRα; assay: In vivo ERRα knockdown in MDA-MB-231 tumor xenografts in mice, western blotting; conditions: 100 mg/kg i.p. every 8 h, four doses, ~5 h after last dose, vs vehicle
HIF1α = assay: ODD-luciferase assay of HIF1α processing by VHL; type: cell-based
BCR = biological target: T3, BCR (Homo sapiens, UniProt P11274); assay: Expression proteomics in MCF-7 cells; type: cell-based; conditions: MCF-7, 500 nM, prolonged incubation, P < 0.05
T3 sequence (P11274 1-1271): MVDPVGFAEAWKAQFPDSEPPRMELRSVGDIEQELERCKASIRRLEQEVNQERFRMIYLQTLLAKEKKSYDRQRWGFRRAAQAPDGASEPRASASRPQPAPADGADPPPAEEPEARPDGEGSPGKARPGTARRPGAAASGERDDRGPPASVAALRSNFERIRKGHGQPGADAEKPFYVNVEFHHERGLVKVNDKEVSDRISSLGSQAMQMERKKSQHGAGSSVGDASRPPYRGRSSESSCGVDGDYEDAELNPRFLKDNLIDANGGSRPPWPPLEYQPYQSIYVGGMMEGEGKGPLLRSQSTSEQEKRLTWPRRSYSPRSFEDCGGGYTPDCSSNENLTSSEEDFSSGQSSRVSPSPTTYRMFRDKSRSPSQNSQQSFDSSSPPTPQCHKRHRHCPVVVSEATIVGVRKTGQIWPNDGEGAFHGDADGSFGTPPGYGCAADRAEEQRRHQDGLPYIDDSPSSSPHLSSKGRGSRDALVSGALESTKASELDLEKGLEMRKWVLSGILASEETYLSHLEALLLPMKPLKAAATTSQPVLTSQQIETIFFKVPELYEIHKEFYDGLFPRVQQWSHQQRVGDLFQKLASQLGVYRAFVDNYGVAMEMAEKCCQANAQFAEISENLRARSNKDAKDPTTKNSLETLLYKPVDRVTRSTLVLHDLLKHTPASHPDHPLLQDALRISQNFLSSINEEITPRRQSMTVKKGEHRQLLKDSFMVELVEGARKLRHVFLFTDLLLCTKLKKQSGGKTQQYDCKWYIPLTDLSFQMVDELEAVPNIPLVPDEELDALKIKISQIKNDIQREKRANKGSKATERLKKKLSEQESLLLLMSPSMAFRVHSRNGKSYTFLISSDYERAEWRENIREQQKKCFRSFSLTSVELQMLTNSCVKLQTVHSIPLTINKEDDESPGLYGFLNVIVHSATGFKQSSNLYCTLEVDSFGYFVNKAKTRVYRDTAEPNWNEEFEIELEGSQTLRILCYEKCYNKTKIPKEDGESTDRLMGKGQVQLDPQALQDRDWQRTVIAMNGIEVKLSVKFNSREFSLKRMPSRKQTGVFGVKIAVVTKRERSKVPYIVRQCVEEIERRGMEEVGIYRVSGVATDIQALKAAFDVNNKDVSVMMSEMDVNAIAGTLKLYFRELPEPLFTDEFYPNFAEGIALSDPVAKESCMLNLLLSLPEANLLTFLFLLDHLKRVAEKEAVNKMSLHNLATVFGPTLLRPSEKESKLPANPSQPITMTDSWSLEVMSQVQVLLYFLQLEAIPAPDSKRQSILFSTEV
Outline: (§1)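 MCF-7 cells were plated 1 day before treatment at 1 × 10⁶ cells/well in MEM + 10% FBS + 1% NEAA + sodium pyruvate. They were treated in biological duplicate for the indicated times, scraped into ice-cold PBS and lysed in 2% SDS (95 °C, 3 min). Benzonase digestion followed (37 °C, 1.5 h), then BCA. Proteins were reduced with DTT, alkylated with iodoacetamide, gel-separated, trypsin-digested and quantified by LC-MS/MS.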

ERRα [7] = biological target: T1, ERRα; assay: Expression proteomics in MCF-7 cells; type: cell-based; conditions: MCF-7, 100 nM and 500 nM, 4, 8 or 24 h
Outline: as §1

ERRα [8] = biological target: T4, ERRα (Mus musculus, UniProt O08580); assay: In vivo ERRα knockdown in mouse tissues, western blotting; conditions: mice, 100 mg/kg i.p. every 8 h, four doses, ~5 h after last dose, vs vehicle
T4 sequence (O08580 1-422): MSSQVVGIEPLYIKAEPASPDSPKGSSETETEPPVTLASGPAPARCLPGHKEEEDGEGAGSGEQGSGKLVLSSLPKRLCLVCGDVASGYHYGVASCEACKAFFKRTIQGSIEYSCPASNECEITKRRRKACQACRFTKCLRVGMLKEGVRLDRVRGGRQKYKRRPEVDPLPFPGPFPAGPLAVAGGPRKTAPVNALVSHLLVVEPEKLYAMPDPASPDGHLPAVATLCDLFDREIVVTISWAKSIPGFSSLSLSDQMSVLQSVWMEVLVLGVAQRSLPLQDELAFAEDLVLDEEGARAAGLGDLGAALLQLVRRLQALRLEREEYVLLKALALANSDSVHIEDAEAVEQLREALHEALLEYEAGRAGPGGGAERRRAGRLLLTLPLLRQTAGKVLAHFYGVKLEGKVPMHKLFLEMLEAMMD

MAPKAPK3 [9] = biological target: T5, MAPKAPK3 (Homo sapiens, UniProt Q16644); assay: Kinobeads competition binding; conditions: below the limit of detection
THP-1 cells = assay: Cellular toxicity; type: cell-based, human; conditions: any concentration, Supplementary Fig. 7
MAPKAPK3 [10] = biological target: T5, MAPKAPK3; assay: Expression proteomics in THP-1 cells; type: cell-based; conditions: THP-1, 30 nM; of ~7,000 proteins only RIPK2 and MAPKAPK3
Outline: (§2)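 THP-1 cells were seeded at 3 × 10⁶ cells/well in RPMI1640 + 10% heat-inactivated FBS. They were exposed to 30 nM test compound for 6, 18 or 24 h; the 18 h arm was run in biological duplicate. Cells were collected on ice, washed twice in cold PBS, snap-frozen and SDS-lysed. Proteins were reduced, alkylated, gel-separated, trypsin-digested and quantified proteome-wide by LC-MS/MS.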

RIPK3, ABL and TESK = assay: Expression proteomics in THP-1 cells; type: cell-based, human; conditions: THP-1, 30 nM
Outline: as §2

Compound: COc1cc(/C=C2\SC(=O)N(CCOCCC(=O)N[C@H](C(=O)N3C[C@@H](O)C[C@H]3C(=O)NCc3ccc(-c4scnc4C)cc3)C(C)(C)C)C2=O)ccc1Oc1ccc(C#N)cc1C(F)(F)F [PROTAC_ERRα_epi]
- reduction of ERRα protein levels (ERRα [1]; MCF-7, at concentrations at which the active PROTAC reduced ERRα levels by 50%): ~ 20%

Compound: Cc1ncsc1-c1ccc(CNC(=O)[C@H]2C[C@H](O)CN2C(=O)[C@@H](NC(=O)COCCOCCOCCOCCOc2cc3nccc(Nc4ccc5scnc5c4)c3cc2S(=O)(=O)C(C)(C)C)C(C)(C)C)cc1 [PROTAC_RIPK2_epi]
- binding to VHL (VHL complex; concentrations up to 10 μM): no binding to VHL
- ubiquitination of RIPK2 (RIPK2 [2]; any concentration (50, 100, 200 nM), up to 35 min): unable to induce ubiquitination
- degradation of RIPK2 (RIPK2 [3]; THP-1 cells, Supplementary Fig. 6f): no degradation of RIPK2
- RIPK2 levels (RIPK2 [4]): neither the PROTAC_RIPK2_epi nor the RIPK2 ligand affected RIPK2 levels
- enrichment of RIPK2 in VHL immunoprecipitate [5]: did not influence the immune-captured proteins or enrich RIPK2 levels

Compound: COc1cc(/C=C2\SC(=O)N(CCOCCC(=O)N[C@H](C(=O)N3C[C@H](O)C[C@H]3C(=O)NCc3ccc(-c4scnc4C)cc3)C(C)(C)C)C2=O)ccc1Oc1ccc(C#N)cc1C(F)(F)F [PROTAC_ERRα]
- reduction of ERRα levels in MDA-MB-231 tumors (ERRα [6]): ~39%
- stabilization of HIF1α (ODD-luciferase) (HIF1α; concentrations up to 30 μM): did not stabilize HIF1α
- BCR levels (BCR): downregulated
- ERRα levels (ERRα [7]): decreased levels of ERRα
- decrease in normalized ERRα levels (ERRα [1]; MCF-7, 1 h pretreatment with 1 μM epoxomicin): 5%
- maximal level of degradation (Dmax) (ERRα [1]; MCF-7 cells, 8 h): 86%
- reduction of ERRα levels in heart (ERRα [8]): approximately 44%
- reduction of ERRα levels in kidney (ERRα [8]): approximately 44%

Compound: Cc1ncsc1-c1ccc(CNC(=O)[C@@H]2C[C@@H](O)CN2C(=O)[C@@H](NC(=O)COCCOCCOCCOCCOc2cc3nccc(Nc4ccc5scnc5c4)c3cc2S(=O)(=O)C(C)(C)C)C(C)(C)C)cc1 [PROTAC_RIPK2]
- IC50 (VHL complex; competition with HIF1α-derived peptide for VHL complex): 0.66 µM
- stoichiometry (modified RIPK2 to PROTAC) (RIPK2 [2]; 2.0 pmol PROTAC, final time point): 2.0
- modified RIPK2 (RIPK2 [2]; 2.0 pmol PROTAC, final time point (35 min), 500 nM RIPK2): 4.0 pmol
- window between RIPK2 degradation and modulation of endogenous VHL function (RIPK2 [3]; RIPK2 degradation vs ODD-luciferase): > 1,000 fold
- earliest time at which RIPK2 degradation was observed (RIPK2 [3]; THP-1, 30 nM): 1 h
- time at which RIPK2 degradation was nearly complete (RIPK2 [3]; THP-1, 30 nM): 4 h
- time for protein levels to recover to pre-treatment levels after removal (RIPK2 [3]; THP-1, 4 h pretreatment with 30 nM, washout): ≤ 24 h
- RIPK2 protein levels at high concentration (hook effect) (RIPK2 [3]; THP-1, 16 h, 30 μM): returning to basal levels
- Dmax (RIPK2 [3]; THP-1, 16 h, at concentrations of 10 nM and higher): > 95%
- Kd (MAPKAPK3 [9]): > 3 µM
- RIPK2 levels (RIPK2 [4]): induced the degradation of RIPK2 from 6 h onwards
- stabilization of HIF1α (ODD-luciferase) (HIF1α; 30 μM): modest stabilization of HIF1α
- effect on ODD-luciferase levels (HIF1α; concentrations up to 3 μM): no effect
- cellular toxicity (THP-1 cells): No cellular toxicity
- MAPKAPK3 levels (MAPKAPK3 [10]): significantly degraded
- levels of other kinases bound (RIPK3, ABL and TESK) (RIPK3, ABL and TESK): not degraded
- co-recruitment of RIPK2 over background ([5]; 30 nM): up to 16 fold
- change of RIPK2 enrichment ([5]; 300 nM versus 30 nM): reduced by two-fold
